Measurements: the M2OR odorant receptor database

Columns and labels:
Details in all cases: stereoisomer not certain
[1] = biological target: T1, OR51I2 (Homo sapiens) (UniProt Q9H344)
T1 sequence (whole entry): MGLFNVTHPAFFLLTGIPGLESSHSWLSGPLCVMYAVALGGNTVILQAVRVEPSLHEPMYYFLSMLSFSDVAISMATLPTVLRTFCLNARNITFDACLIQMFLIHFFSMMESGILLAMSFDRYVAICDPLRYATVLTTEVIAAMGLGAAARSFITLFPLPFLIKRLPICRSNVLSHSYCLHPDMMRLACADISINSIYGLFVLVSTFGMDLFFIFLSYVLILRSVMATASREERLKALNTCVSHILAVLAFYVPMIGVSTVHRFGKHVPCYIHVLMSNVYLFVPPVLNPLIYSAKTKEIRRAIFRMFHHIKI
Method in brief: (§1)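 Each receptor–molecule pair is labelled responsive or non-responsive (inactive) according to whether the original authors judged the measured signal statistically different from baseline. The data were taken from the main text and supplementary material of published papers and checked for typos and inconsistencies. Assay methods differed by source, with transient luciferase assays in mammalian cell lines being common.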

[2] = biological target: T2, OR51J1 (Homo sapiens) (UniProt Q9H342)
T2 sequence (whole entry): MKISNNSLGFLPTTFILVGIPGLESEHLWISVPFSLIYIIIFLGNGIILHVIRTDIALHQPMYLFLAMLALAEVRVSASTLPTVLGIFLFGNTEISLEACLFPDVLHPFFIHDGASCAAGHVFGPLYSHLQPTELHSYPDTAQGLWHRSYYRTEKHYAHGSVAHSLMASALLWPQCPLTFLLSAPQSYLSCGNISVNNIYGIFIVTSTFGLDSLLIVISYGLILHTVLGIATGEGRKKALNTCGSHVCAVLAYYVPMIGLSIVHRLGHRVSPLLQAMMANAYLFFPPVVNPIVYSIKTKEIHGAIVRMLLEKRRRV
Method in brief: as §1

[3] = biological target: T3, OR51L1 (Homo sapiens) (UniProt Q8NGJ5)
T3 sequence (whole entry): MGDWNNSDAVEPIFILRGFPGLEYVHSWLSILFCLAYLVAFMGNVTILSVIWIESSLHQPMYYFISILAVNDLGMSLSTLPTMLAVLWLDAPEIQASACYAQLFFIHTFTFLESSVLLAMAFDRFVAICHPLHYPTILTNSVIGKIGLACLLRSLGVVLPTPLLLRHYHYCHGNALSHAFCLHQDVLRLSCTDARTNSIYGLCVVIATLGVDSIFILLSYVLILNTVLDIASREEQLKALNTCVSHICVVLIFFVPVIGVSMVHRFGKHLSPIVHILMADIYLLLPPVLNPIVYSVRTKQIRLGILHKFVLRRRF
Method in brief: as §1

[4] = biological target: T4, OR51M1 (Homo sapiens) (UniProt Q9H341)
T4 sequence (whole entry): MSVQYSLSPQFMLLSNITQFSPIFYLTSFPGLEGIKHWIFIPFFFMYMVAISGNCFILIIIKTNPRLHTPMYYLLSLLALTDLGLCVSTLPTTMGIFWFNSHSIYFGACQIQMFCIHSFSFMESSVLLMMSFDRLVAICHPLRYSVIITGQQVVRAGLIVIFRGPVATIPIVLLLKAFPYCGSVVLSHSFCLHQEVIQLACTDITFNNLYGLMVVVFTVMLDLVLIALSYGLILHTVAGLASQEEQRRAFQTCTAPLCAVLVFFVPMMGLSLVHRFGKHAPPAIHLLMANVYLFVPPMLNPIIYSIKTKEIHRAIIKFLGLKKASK
Method in brief: as §1

[5] = biological target: T5, OR51Q1 (Homo sapiens) (UniProt Q8NH59)
T5 sequence (whole entry): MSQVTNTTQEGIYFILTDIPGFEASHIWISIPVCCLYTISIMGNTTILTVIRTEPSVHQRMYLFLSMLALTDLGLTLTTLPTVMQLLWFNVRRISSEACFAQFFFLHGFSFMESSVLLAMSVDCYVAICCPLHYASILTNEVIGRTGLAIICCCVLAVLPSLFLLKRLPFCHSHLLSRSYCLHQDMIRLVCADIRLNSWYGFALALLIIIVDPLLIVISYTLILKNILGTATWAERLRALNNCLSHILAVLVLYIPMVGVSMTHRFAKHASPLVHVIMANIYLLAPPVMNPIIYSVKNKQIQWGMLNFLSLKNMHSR
Method in brief: as §1

[6] = biological target: T6, OR51S1 (Homo sapiens) (UniProt Q8NGJ8)
T6 sequence (whole entry): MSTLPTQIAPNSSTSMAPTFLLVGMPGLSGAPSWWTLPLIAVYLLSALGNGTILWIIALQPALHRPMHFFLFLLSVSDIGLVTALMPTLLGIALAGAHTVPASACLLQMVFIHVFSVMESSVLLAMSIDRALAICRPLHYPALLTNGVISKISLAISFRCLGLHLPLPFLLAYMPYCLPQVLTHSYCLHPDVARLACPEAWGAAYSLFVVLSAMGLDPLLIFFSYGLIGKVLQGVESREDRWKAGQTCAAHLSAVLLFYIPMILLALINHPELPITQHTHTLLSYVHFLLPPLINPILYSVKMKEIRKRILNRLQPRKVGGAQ
Method in brief: as §1

[7] = biological target: T7, OR51V1 (Homo sapiens) (UniProt Q9H2C8)
T7 sequence (whole entry): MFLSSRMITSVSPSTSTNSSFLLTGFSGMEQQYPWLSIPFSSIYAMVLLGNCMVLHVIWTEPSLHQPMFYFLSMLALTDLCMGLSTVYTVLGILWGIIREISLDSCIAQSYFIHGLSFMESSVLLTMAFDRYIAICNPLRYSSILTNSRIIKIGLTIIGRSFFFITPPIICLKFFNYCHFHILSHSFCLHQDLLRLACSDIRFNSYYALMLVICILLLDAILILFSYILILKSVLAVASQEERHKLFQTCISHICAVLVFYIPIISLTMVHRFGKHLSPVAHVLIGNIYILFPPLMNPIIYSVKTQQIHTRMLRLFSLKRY
Method in brief: as §1

[8] = biological target: T8, OR52A1 (Homo sapiens) (UniProt Q9UKL2)
T8 sequence (whole entry): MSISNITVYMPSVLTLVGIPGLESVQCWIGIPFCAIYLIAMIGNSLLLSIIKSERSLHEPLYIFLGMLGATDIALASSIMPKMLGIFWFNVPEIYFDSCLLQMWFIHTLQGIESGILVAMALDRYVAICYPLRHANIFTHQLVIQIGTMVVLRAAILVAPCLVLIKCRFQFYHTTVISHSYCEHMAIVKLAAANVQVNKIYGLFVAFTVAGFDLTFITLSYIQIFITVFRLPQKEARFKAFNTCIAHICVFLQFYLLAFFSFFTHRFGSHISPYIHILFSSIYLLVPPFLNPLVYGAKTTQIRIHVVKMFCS
Method in brief: as §1

[9] = biological target: T9, OR52A5 (Homo sapiens) (UniProt Q9H2C5)
T9 sequence (whole entry): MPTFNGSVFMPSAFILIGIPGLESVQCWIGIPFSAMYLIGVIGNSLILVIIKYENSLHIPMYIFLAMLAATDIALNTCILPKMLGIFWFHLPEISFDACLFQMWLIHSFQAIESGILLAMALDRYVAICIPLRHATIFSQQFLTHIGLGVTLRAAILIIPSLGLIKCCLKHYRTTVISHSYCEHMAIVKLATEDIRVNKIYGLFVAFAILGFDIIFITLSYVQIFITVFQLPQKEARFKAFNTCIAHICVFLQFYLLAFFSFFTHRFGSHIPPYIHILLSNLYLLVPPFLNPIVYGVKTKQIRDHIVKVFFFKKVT
Method in brief: as §1

[10] = biological target: T10, OR52B2 (Homo sapiens) (UniProt Q96RD2)
T10 sequence (whole entry): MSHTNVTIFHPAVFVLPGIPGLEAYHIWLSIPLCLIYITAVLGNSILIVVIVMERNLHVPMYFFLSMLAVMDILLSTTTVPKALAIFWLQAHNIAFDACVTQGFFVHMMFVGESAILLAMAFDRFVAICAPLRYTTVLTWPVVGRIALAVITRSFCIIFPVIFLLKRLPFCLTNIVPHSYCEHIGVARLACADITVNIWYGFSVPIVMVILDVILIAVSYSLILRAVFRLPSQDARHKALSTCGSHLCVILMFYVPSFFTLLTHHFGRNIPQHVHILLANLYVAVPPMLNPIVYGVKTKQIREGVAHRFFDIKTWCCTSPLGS
Method in brief: as §1

[11] = biological target: T11, OR52B4 (Homo sapiens) (UniProt Q8NGK2)
T11 sequence (whole entry): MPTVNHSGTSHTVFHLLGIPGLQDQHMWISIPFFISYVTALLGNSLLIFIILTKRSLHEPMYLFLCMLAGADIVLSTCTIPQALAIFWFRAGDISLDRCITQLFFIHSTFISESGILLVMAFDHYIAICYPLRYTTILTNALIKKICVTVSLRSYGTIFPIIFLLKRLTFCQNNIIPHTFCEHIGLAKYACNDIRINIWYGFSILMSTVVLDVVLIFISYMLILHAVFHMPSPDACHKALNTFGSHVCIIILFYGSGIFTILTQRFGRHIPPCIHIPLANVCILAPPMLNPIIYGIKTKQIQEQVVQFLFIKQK
Method in brief: as §1

[12] = biological target: T12, OR52B6 (Homo sapiens) (UniProt Q8NGF0)
T12 sequence (whole entry): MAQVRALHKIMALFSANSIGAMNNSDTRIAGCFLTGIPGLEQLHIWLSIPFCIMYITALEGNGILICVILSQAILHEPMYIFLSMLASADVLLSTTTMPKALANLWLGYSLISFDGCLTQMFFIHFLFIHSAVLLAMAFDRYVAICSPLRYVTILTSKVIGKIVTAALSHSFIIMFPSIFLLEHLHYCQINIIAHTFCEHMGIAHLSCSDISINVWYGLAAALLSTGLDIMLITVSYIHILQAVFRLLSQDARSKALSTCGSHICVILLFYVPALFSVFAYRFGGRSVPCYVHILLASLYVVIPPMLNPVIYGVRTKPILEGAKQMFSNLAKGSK
Method in brief: as §1

[13] = biological target: T13, OR52D1 (Homo sapiens) (UniProt Q9H346)
T13 sequence (whole entry): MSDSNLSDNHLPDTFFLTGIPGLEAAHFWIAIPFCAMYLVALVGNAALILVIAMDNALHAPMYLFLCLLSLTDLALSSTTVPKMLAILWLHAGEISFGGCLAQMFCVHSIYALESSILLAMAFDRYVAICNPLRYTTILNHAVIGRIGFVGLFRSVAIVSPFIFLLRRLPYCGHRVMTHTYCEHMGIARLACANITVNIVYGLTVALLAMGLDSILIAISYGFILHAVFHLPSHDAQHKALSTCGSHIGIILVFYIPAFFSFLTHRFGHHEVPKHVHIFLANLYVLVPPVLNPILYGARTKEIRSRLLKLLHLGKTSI
Method in brief: as §1

[14] = biological target: OR52E1 (Homo sapiens) (UniProt Q8NGJ3)
Method in brief: as §1

[15] = biological target: OR52E2 (Homo sapiens) (UniProt Q8NGJ4)
Method in brief: as §1

[16] = biological target: OR52E4 (Homo sapiens) (UniProt Q8NGH9)
Method in brief: as §1

[17] = biological target: OR52E6 (Homo sapiens) (UniProt Q96RD3)
Method in brief: as §1

[18] = biological target: T14, OR51T1 (Homo sapiens) (UniProt Q8NGJ9)
T14 sequence (whole entry): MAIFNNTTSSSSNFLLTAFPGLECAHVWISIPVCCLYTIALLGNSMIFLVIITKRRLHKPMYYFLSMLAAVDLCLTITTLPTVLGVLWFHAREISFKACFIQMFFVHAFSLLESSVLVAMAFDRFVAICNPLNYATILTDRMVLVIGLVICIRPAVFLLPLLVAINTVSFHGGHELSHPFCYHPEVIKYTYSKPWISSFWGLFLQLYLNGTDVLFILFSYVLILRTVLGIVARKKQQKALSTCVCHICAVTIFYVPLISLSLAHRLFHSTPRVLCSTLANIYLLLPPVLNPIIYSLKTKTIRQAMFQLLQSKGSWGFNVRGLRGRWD
Method in brief: as §1

[19] = biological target: T15, OR52A4P (Homo sapiens) (UniProt A6NMU1)
T15 sequence (whole entry): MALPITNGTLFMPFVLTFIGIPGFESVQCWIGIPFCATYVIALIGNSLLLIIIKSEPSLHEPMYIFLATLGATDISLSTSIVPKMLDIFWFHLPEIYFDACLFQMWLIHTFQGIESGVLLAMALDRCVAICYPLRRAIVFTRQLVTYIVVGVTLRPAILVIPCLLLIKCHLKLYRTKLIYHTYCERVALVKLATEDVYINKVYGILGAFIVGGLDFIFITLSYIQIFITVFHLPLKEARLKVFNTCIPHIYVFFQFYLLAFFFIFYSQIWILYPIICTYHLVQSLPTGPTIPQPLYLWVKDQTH
Method in brief: as §1

[20] = biological target: OR52E5 (Homo sapiens) (UniProt Q8NH55)
Method in brief: as §1

Measured: odorant receptor agonist call;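 also: active if original authors judged signal statistically different from baseline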

Sequence of OR52E4 (Homo sapiens) (Q8NGH9 whole entry): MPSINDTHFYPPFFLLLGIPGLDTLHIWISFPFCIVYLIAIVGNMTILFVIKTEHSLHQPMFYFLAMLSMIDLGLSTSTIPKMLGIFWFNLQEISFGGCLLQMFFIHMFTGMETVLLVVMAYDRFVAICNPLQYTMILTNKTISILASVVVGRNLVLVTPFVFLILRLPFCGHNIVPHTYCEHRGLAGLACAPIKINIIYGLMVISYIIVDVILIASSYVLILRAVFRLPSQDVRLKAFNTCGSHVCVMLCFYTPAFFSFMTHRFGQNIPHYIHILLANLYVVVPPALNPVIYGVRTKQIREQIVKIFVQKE
Sequence of OR52E6 (Homo sapiens) (Q96RD3 whole entry): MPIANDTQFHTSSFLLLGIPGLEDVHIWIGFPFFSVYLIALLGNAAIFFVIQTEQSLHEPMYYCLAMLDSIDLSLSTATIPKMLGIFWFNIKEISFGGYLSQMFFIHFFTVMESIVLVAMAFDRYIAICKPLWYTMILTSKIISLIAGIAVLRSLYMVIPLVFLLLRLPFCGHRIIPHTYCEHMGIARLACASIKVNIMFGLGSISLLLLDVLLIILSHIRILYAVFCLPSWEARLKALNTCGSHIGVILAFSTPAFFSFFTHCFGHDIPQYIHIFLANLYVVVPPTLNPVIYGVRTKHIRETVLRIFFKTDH
Sequence of OR52E2 (Homo sapiens) (Q8NGJ4 whole entry): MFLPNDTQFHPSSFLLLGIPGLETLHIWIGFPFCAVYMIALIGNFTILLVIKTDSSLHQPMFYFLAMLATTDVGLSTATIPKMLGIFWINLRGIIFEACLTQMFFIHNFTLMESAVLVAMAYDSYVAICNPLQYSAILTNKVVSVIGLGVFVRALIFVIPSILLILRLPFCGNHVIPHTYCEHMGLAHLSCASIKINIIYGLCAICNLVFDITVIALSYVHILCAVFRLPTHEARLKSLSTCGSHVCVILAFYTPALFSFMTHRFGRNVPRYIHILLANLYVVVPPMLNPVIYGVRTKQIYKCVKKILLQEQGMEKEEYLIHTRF
Sequence of OR52E1 (Homo sapiens) (Q8NGJ3 whole entry): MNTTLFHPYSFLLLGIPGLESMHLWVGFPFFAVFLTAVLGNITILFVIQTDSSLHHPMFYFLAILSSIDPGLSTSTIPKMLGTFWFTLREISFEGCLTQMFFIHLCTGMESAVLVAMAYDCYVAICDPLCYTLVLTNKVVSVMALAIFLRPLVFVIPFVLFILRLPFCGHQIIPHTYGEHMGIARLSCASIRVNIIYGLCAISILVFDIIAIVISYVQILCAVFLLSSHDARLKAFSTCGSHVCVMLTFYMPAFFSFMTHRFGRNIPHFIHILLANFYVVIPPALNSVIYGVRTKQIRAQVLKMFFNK
Sequence of OR52E5 (Homo sapiens) (Q8NH55 whole entry): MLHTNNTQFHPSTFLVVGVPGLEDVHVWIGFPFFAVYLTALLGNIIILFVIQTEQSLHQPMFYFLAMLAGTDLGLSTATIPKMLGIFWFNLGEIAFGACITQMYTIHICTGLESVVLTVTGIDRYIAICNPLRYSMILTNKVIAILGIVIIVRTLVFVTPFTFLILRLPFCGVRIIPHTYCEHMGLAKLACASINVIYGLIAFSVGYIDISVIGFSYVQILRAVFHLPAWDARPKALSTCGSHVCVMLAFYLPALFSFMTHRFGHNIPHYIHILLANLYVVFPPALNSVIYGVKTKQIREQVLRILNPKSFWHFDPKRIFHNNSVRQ

CCC1OC(C)=C(O)C1=O (centres undefined)
not listed: [18] | [19] | [20]
inactive: all other assays above

CCC(C(=O)O)c1ccccc1 (centres undefined)
inactive: [3]

CC1CCCCCCCCCCCCC(=O)C1 (centres undefined)
inactive: all assays above

O=C(c1ccccc1)c1ccccc1
inactive: [3]

CCCC(S)CCOC(C)=O (centres undefined)
not listed: [18] | [19] | [20]
inactive: all other assays above

CCCC(=O)C(C)=O
inactive: [3]

Cc1cnc(C)c(C)n1
not listed: [18] | [19] | [20]
inactive: all other assays above

CC(=O)OCC=C(C)C
inactive: [3]

CC(CO)CS (centres undefined)
not listed: [14]
inactive: all other assays above
